Experimental data: ChEMBL document CHEMBL3797043 (Bioorg Med Chem Lett, 2016)
Calls of active or inactive are those of the source. The rule behind the calls is not given here.

Tests used:
[1] = test system: Mus musculus; assay: Analgesic effect in ICR mouse assessed as tail flick latencies at 50 mg/kg, ip measured 10 to 60 mins post dose by tail flick test; assay type: functional, organism-based
Procedure, shortened: (§1)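 Male ICR mice (18–22 g), blinded observers. Compounds in DMSO stock, diluted in Ringer's solution (final DMSO <10%), given ip in 0.1 mL. Distal 2–3 cm of tail immersed in 52°C ± .5 water; withdrawal latency (s) recorded before dosing and at 10, 20, 30, 45, 60 min after. ≥6 mice per compound per dose; mean ± SEM; two-way ANOVA with Bonferroni test.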

[2] = biological target: Pancreatic elastase (Sus scrofa) (UniProt P08419+P00772); assay: Inhibition of porcine pancreatic elastase at 10 uM using N-Succinyl-ala-ala-ala-p-nitroanilide substrate assessed as reduction in p-nitroaniline release measured over 5 mins; assay type: protein assay
Procedure, shortened: (§2)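 Commercial porcine enzymes (liver esterase, pancreatic elastase) assayed in microplates. The mix held enzyme, 100 uM chromogenic substrate, 0.125 M TrisCl and 0.2 mM EDTA at pH 8.0. Each reaction was started by adding substrate. Release of p-nitrophenol (esterase) or p-nitroaniline (elastase) was followed at 400 nm, with control rates linear over at least 5 min.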

[3] = biological target: T1, Liver carboxylesterase (Sus scrofa, UniProt Q29550); assay: Inhibition of porcine liver esterase using 4-nitrophenyl butyrate substrate assessed as reduction in p-nitrophenol release measured over 5 mins; procedure, shortened: as §2
T1 sequence (Q29550 whole entry): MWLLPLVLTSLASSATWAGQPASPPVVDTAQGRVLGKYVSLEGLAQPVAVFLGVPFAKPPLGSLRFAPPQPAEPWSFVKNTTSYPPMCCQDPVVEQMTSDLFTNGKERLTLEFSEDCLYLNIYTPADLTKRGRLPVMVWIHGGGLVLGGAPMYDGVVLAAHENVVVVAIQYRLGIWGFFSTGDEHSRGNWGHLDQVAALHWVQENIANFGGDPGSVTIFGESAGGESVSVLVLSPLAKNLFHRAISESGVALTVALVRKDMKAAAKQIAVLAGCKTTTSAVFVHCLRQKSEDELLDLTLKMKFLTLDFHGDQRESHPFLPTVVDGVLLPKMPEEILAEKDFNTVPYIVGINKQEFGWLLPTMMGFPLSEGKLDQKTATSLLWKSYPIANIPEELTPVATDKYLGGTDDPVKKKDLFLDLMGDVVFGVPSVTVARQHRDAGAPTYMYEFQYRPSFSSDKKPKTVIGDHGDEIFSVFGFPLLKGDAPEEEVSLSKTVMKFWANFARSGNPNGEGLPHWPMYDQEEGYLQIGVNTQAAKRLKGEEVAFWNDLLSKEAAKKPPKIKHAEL

[4] = test system: Mus musculus; assay: Analgesic effect in ICR mouse assessed as tail flick latencies at 20 to 40 mg/kg, ip measured 10 to 60 mins post dose by tail flick test; assay type: functional, organism-based; procedure, shortened: as §1
[5] = biological target: T2, Fatty-acid amide hydrolase 1 (Homo sapiens) (UniProt O00519); assay: Inhibition of MBP-fused human recombinant FAAH with truncated N-terminal transmembrane domain expressed in Escherichia coli T7 assessed as enzyme inactivation rate constant using D-AMC substrate incubated for 2 hrs by fluorescence based assay
T2 sequence (whole entry): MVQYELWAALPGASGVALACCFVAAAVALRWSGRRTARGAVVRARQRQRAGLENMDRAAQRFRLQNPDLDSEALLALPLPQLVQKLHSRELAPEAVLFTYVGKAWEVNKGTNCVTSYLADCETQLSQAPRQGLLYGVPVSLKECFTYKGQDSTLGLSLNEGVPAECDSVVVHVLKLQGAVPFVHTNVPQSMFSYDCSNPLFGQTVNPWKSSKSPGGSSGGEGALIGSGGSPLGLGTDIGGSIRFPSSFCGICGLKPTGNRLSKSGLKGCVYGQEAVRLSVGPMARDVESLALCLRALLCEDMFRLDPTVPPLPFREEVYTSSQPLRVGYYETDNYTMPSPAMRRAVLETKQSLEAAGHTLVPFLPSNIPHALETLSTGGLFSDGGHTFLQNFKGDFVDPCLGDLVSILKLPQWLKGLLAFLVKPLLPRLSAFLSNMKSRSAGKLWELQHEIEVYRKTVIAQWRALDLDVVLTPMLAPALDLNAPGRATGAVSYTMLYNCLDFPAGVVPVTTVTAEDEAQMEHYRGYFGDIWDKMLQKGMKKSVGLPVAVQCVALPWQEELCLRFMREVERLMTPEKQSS
Procedure, shortened: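 Human FAAH residues 34–579 as an MBP fusion, expressed in E. coli T7 Express with IPTG induction, then purified by amylose affinity and S100 chromatography. Substrate D-AMC at 5 μM final in 125 mM Tris-Cl, 1 mM EDTA, 0.1% BSA, pH 8.0, 37 °C; ex 351/em 430 nm. Apparent first-order k_i' measured at several inhibitor levels and fitted for k_inact and K_i (D-AMC Km 0.52 μM).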

[6] = test system: Mus musculus; assay: Analgesic effect in ICR mouse assessed as tail flick latencies at 20 to 100 mg/kg, ip measured 10 to 60 mins post dose by tail flick test; assay type: functional, organism-based; procedure, shortened: as §1
[7] = biological target: T3, Fatty-acid amide hydrolase 1 (Homo sapiens, UniProt O00519); assay: Inhibition of MBP-fused human recombinant FAAH with truncated N-terminal transmembrane domain expressed in Escherichia coli T7 using D-AMC substrate measured over 40 mins by fluorescence based assay
T3 sequence (O00519 whole entry): T2 sequence (whole entry)

[8] = biological target: T2, Fatty-acid amide hydrolase 1 (Homo sapiens); assay: Time dependent inhibition of MBP-fused human recombinant FAAH with truncated N-terminal transmembrane domain expressed in Escherichia coli T7 using D-AMC substrate measured over 40 mins by fluorescence based assay; conditions: TDE = time-dependent effect
Procedure, shortened: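 MBP–FAAH (residues 34–579, E. coli) at 3 μg protein per well, 8 pM active enzyme, with 5 μM D-AMC in Tris-Cl/EDTA/0.1% BSA pH 8.0 at 37 °C; DMSO ≤1%. Reactions started with enzyme; fluorescence read at ex 351/em 430 nm over 40 min. […] Ki from IC50 = Ki(1+[S]/Km)+[Et]/2.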

SMILES | Activity [1] | inhibition [2] | IC50 [3] [nM] | also measured
O=C(Oc1cccnc1)N1CCC(c2nc(C3=NOC(c4ccccc4)C3)cs2)CC1 (stereo not given) | inactive |  |  | 
Cc1ccccc1OC(=O)N1CCC(c2nc(C3=NOC(c4ccccc4)C3)cs2)CC1 (stereo not given) |  | inactive | 840 | 
O=C(Nc1ccccc1)N1CCC(c2nc(C3=NOC(c4ccccc4)C3)cs2)CC1 (stereo not given) |  | inactive | 5600 | 
O=C(Nc1cnccn1)N1CCC(c2nc(C3=NOC(c4ccccc4)C3)cs2)CC1 (stereo not given) | Active |  |  | Activity [4]: inactive
O=C(Nc1cccnc1)N1CCC(Cc2cccc(Oc3ccc(C(F)(F)F)cn3)c2)CC1 |  |  |  | K [5]: 0.0033 s⁻¹
N#Cc1ccc(OC(=O)N2CCC(c3nc(C4=NOC(c5ccccc5)C4)cs3)CC2)cc1 (stereo not given) | Active |  |  | Activity [6]: Dose-dependent effect
O=C(Nc1cccnn1)N1CCC(c2nc(C3=NOC(c4ccccc4)C3)cs2)CC1 (stereo not given) | Active |  |  | Activity [4]: inactive
O=C(Oc1ccccc1Cl)N1CCC(c2nc(C3=NOC(c4ccccc4)C3)cs2)CC1 (stereo not given) |  | inactive | 870 | 
COc1ccc(OC(=O)N2CCC(c3nc(C4=NOC(c5ccccc5)C4)cs3)CC2)cc1 (stereo not given) | inactive |  |  | 
O=C(Nc1nccs1)N1CCC(c2nc(C3=NOC(c4ccccc4)C3)cs2)CC1 (stereo not given) |  | inactive | > 10000 | 
O=C(Oc1ccc(Cl)cc1)N1CCC(c2nc(C3=NOC(c4ccccc4)C3)cs2)CC1 (stereo not given) |  | inactive | 470 | 
O=C(Oc1ccccc1)N1CCC(c2nc(C3=NOC(c4ccccc4)C3)cs2)CC1 (stereo not given) | Active | inactive | 2400 | Activity [4]: inactive
O=C(Oc1ccccc1)N1CCC(c2nc(C3=NOC4(CCCc5ccccc54)C3)cs2)CC1 (stereo not given) |  |  |  | Ki [7]: 2.73 nM; inhibition [8]: tde
